Laboratory results published in ChEMBL document CHEMBL5532647, “Design, synthesis, ADME and biological evaluation of benzylpiperidine and benzylpiperazine derivatives as novel reversible monoacylglycerol lipase (MAGL) inhibitors” (Eur J Med Chem, 2024).
Converted amounts (≈) assume the structure as drawn. The source made the active and inactive calls. The calls are words filed in the database; no cut-off is given here.

Legend:
[1] = Toxicity in Tenebrio molitor coleoptera assessed as lethal dose measured for 7 days; settings: time 7 day
Summary of the method: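 Tenebrio molitor beetles used within three days of metamorphosis. Compound dissolved in DMSO, 1 μL injected into the hemocoel between pronotum and elytron. Range-finding on 1 insect starting at 200 mg/kg. Dose then given to five insects with survival monitored 7 days, repeated until LD50 found, and confirmed in ten insects.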

[2] = Metabolic stability in human liver microsome in presence of NADPH-regenerating system by UV/LC-MS analysis; type: ADME; settings: microsomes
Summary of the method: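 Compound incubated 1 h at 37 °C with human liver microsomes (0.2 mg/mL) and an NADPH-regenerating system (NADPH 0.2 mM, NADP+ 1 mM, glucose-6-phosphate 4 mM, G6PDH 4 unit/mL, MgCl2 48 mM) in 25 mM phosphate buffer pH 7.4. Quenched with acetonitrile, then centrifuged. Parent and metabolites measured by UV/LC-MS. Percent unmetabolized obtained against reference solutions; three independent experiments.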

[3] = biological target: T1, Monoglyceride lipase (Mus musculus) (UniProt O35678); assay: Reversible inhibition of mouse brain MAGL at 10 uM incubated with compound for 25 mins by TAMRA-FP probe based SDS-PAGE analysis; type: tissue-based
T1 sequence (whole entry): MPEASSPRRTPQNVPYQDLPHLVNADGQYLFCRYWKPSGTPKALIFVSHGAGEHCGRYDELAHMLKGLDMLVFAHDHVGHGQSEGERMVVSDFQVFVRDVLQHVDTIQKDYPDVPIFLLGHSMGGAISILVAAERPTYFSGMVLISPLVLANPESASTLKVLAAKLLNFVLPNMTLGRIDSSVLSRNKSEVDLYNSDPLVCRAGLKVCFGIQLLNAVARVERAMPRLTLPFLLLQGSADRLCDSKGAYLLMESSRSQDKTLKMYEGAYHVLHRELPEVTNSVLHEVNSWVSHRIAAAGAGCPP
Summary of the method: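 Mouse brain membranes (2 mg/mL final, in PBS) preincubated 25 min at 25 °C with test compound (10 μM final) or DMSO vehicle. Controls: JZL-184, URB597 4 μM, WWL70 10 μM, THL, MAFP 5 μM. TAMRA-FP 125 nM final added for 5 min at 25 °C. Reaction stopped with Laemmli buffer, 3 min at 25 °C then 10 min at 90 °C. Separation by 10% SDS-PAGE, fluorescence scanning, three independent experiments.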

[4] = biological target: Cannabinoid receptor 2 (Homo sapiens) (UniProt P34972); assay: Displacement of [3H]CP55940 from human CB2 receptor at 10 uM incubated for 90 mins
Summary of the method: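 Membranes expressing hCB1 or hCB2 in 50 mM Tris-HCl buffer, pH 7.4, with 2.5 mM EDTA, 5 mM MgCl2 and 0.5% fatty acid-free BSA. Incubated with compound (10 μM screening) or vehicle plus 0.5 nM [3H]CP55,940 for 90 min at 30 °C. Non-specific binding defined with 10 μM […]. GF/B filtration, ice-cold buffer washes, radioactivity counted. Two independent experiments in triplicate.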

[5] = Stability in human plasma measured after 24 hrs by UV/LC-MS analysis; type: ADME, cell-free; settings: read-out: Stability
Summary of the method: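 Compound (2 mM) incubated at 37 °C in pooled human plasma (55.7 mg protein/mL) with HEPES 25 mM, NaCl 140 mM, pH 7.4. Samples taken at 0–24 h and precipitated with cold acetonitrile. After centrifugation, supernatant analysed by UV/LC-MS. Three independent experiments.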

[6] = Apparent permeability of the compound by PAMPA method; type: ADME
Summary of the method: (§1)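 Donor solution made from 1 mM DMSO stock diluted in 25 mM phosphate buffer pH 7.4 to 500 μM final. Filter coated with 1% (w/v) phosphatidylcholine in dodecane. Acceptor was 1:1 v/v DMSO/phosphate buffer. Sandwich incubated 5 h at room temperature. Compound in donor and acceptor wells quantified by UV/LC-MS.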

[7] = Permeability of the compound assessed as membrane retention rate by PAMPA method; type: ADME; summary of the method: as §1
[8] = Thermodynamic aqueous solubility of the compound by LC-MS/MS analysis; type: physicochemical; settings: read-out: Therm_solubility
Summary of the method: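 Solid compound (1 mg) shaken overnight in 1 mL distilled water at room temperature. Suspension passed through a 0.45 μm nylon filter. Dissolved compound quantified in triplicate by UV/LC-MS or LC-MS/MS against a calibration curve of compound in methanol.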

[9] = biological target: T2, Monoglyceride lipase (Homo sapiens) (UniProt Q99685); assay: Reversible inhibition of human recombinant MAGL using 4-nitrophenylacetate as substrate at 320 nM incubated for 15 mins by microplate reader analysis
T2 sequence (whole entry): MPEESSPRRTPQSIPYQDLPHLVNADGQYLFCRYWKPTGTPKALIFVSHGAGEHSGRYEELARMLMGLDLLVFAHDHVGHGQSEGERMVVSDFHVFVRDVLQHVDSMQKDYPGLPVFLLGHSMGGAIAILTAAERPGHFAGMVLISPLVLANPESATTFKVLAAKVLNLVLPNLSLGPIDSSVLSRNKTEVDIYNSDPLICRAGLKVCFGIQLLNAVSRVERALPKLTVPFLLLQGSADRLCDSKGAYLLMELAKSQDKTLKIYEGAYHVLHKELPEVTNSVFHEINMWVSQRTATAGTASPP
Summary of the method: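 Human recombinant MAGL (880 ng in Tris buffer, pH 7.2) incubated 60 min at room temperature with compound at 320 nM in the mixture, then diluted 40-fold in buffer. After 15 min, reaction started with 4-NPA 500 μM (stock added). Activity read at 405 nm after 30 min. Undiluted comparison run at 320 nM and 8 nM.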

Chain of Cannabinoid receptor 2 (Homo sapiens) (P34972 whole entry): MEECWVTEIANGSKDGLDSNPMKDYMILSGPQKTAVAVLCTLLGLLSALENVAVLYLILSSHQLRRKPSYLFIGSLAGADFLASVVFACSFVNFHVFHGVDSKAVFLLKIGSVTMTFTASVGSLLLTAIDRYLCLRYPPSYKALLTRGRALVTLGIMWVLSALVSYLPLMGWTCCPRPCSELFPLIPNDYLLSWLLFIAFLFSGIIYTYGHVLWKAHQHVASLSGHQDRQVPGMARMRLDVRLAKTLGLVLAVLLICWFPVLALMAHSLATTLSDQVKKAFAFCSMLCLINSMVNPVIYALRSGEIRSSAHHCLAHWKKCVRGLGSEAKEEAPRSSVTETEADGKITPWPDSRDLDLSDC

SMILES | LD50 at 168 h [1] [mg/kg] | Stability [2] [%] | inhibition [3] | Activity [4] | remaining at 24 h [5] [%] | Papp [6] [×10⁻⁶ cm/s] | R% [7] [%] | solubility thermodynamic [8] [µg/mL] | inhibition [9]
O=C(c1cc(O)ccc1F)N1CCC(Cc2cccc(Sc3cc(C(F)(F)F)ccn3)c2)CC1 | 200 | 96.76 | Active | inactive | 74.1 | 3.3 | 17.3 | 0.00321 (≈ 0.00655 µM) | Active
O=C(c1cc(O)ccc1F)N1CCN(Cc2cccc(Sc3cc(C(F)(F)F)ccn3)c2)CC1 | 300 | 98.51 | Active | inactive | > 99 | 1.33 | 3.2 | 5.47 (≈ 11.1 µM) | Active
O=C(c1cccc(O)c1)N1CCC(Cc2ccc(F)c(Sc3cc(C(F)(F)F)ccn3)c2)CC1 |  |  | Active | inactive |  |  |  |  | Active
O=C(c1cccc(O)c1)N1CCC(Cc2cccc(Sc3cc(C(F)(F)F)ccn3)c2)CC1 |  |  | Active | inactive |  |  |  |  | Active
